According to ChEMBL document CHEMBL2311432, “Synthesis, characterization and preliminary anticonvulsant evaluation of some 4-alkyl-1,2,4-triazoles” (Eur J Med Chem, 2013):

Assays:
Mus musculus [1] = assay: Anticonvulsant activity in ip dosed Swiss mouse assessed as protection against maximal electroshock-induced seizure administered 15 mins before test; assay type: functional
Summary of the method: (§1)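 Mice in groups of 8, each used once, given various i.p. doses of fresh solution at the stated pretreatment time before maximal electroshock. Protection percentages give dose-response lines by Litchfield-Wilcoxon. ED50 is the dose protecting 50% of mice against MES seizures, reported ± S.E.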

Mus musculus [2] = assay: Anticonvulsant activity in ip dosed Swiss mouse assessed as protection against maximal electroshock-induced seizure administered 60 mins before test; assay type: functional; summary of the method: as §1
Mus musculus [3] = assay: Protective index, ratio of TD50 for Swiss mouse administered 30 mins before test to ED50 for Swiss mouse administered 30 mins before test; assay type: functional
Summary of the method: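 PI equals chimney-test TD50 divided by MES-test ED50, both determined after i.p. dosing at the same pretreatment time in groups of 8 mice.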

Mus musculus [4] = assay: Anticonvulsant activity in ip dosed Swiss mouse assessed as protection against maximal electroshock-induced seizure administered 120 mins before test; assay type: functional; summary of the method: as §1
Mus musculus [5] = assay: Anticonvulsant activity in ip dosed Swiss mouse assessed as protection against maximal electroshock-induced seizure administered 30 mins before test; assay type: functional; summary of the method: as §1
Mus musculus [6] = assay: Protective index, ratio of TD50 for Swiss mouse administered 120 mins before test to ED50 for Swiss mouse administered 120 mins before test; assay type: functional
Mus musculus [7] = assay: Protective index, ratio of TD50 for Swiss mouse administered 60 mins before test to ED50 for Swiss mouse administered 60 mins before test; assay type: functional
Mus musculus [8] = assay: Anticonvulsant activity in Swiss mouse assessed as protection against maximal electroshock-induced seizure at 300 mg/kg, ip administered 15 mins before test; assay type: functional; details: route intraperitoneal
Summary of the method: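 Mice in groups of 8, each used once, after 7 days' adaptation. Fixed 300 mg/kg dose given i.p. from freshly prepared solution, then maximal electroshock applied at the stated pretreatment time. Read-out is the percentage of the 8 mice protected against MES-induced seizures.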

Mus musculus [9] = assay: Protective index, ratio of TD50 for Swiss mouse administered 15 mins before test to ED50 for Swiss mouse administered 15 mins before test; assay type: functional
[10] = Neurotoxicity in ip dosed Swiss mouse assessed as delay in motor coordination administered 30 mins before test by chimney test; assay type: toxicity, organism-based; details: in vivo
Summary of the method: (§2)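 Chimney test (Boissier). Mice must climb backward up a transparent tube (3 cm i.d., 30 cm long) within 60 s, and failure marks motor impairment. At least four groups of 8 mice receive various i.p. doses at the stated pretreatment time. TD50 comes from log-probit dose-response analysis (Litchfield-Wilcoxon), ± S.E.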

[11] = Neurotoxicity in ip dosed Swiss mouse assessed as delay in motor coordination administered 15 mins before test by chimney test; assay type: toxicity, organism-based; details: in vivo; summary of the method: as §2
[12] = Neurotoxicity in ip dosed Swiss mouse assessed as delay in motor coordination administered 120 mins before test by chimney test; assay type: toxicity, organism-based; details: in vivo; summary of the method: as §2
[13] = Neurotoxicity in ip dosed Swiss mouse assessed as delay in motor coordination administered 60 mins before test by chimney test; assay type: toxicity, organism-based; details: in vivo; summary of the method: as §2
Brain = assay: Drug uptake in Swiss mouse brain assessed as per 1 mg of tissue at 300 mg/kg, ip; assay type: ADME, organism-based; design: dose 300 mg/kg, route intraperitoneal; details: in vivo

Structure (SMILES)	ED50 (Mus musculus [1]) [mg/kg]	ED50 (Mus musculus [2]) [mg/kg]	Ratio TD50/ED50 (Mus musculus [3])	ED50 (Mus musculus [4]) [mg/kg]	ED50 (Mus musculus [5]) [mg/kg]	Ratio TD50/ED50 (Mus musculus [6])	Ratio TD50/ED50 (Mus musculus [7])	Activity (Mus musculus [8]) [%]	Ratio TD50/ED50 (Mus musculus [9])	TD50 at 0.5 h [10] [mg/kg]	TD50 at 0.25 h [11] [mg/kg]	TD50 at 2 h [12] [mg/kg]	TD50 at 1 h [13] [mg/kg]	Drug uptake (Brain)
CCCCCCn1c(-c2cccc(Cl)c2)n[nH]c1=S	47.6	98.1	6.8	160	68.3	2.8	4.7	100	9.7					
CCCC(CCC)C(=O)[O-].CCCC(CCC)C(=O)[O-].[Mg+2] [MAGNESIUM VALPROATE]										373	363	512	417	
CCCCn1c(-c2cccc(Cl)c2)n[nH]c1=S	38.5	156	5.2	311	77.8	1.4	2.7	100	10.3	405	398	429	414	
CCCCCCCCCCCCn1c(-c2cccc(Cl)c2)n[nH]c1=S														Not Active
CCCCCCCCCn1c(-c2cccc(Cl)c2)n[nH]c1=S	144	105	5.5	143	130	4.6	6.1	100	4.6	713	667	659	640	
CCn1c(S)nnc1-c1cccc(Cl)c1	153	252	3.7	320	204	2.8	2.9	100	4.8	753	731	887	742	
CCCCCCCn1c(-c2cccc(Cl)c2)n[nH]c1=S	55.1	102	6.5	135	65.2	3.3	4.2	100	7.5	423	416	440	430	
CCCCCn1c(-c2cccc(Cl)c2)n[nH]c1=S	46.5	69.5	4.8	147	65.2	2.7	4.4	100	6.7	310	310	392	303	
